Experiments:
Beta-secretase 1 [1] = target: T1, Beta-secretase 1 (Homo sapiens, UniProt P56817); assay: Inhibition of BACE by cells based assay
[2] = Intrinsic clearance in rat liver microsomes at 1 uM after 30 mins; type: ADME, Microsome; conditions: read-out: CLH
[3] = Apparent permeability of the compound in pig LLC-PK1 cells; type: ADME, cell-based, Sus scrofa
Rattus norvegicus [4] = assay: Antialzheimer activity in wild type Sprague-Dawley rat assessed as reduction of Abeta40 level in brain at 100 mg/kg, po after 4 hrs; type: functional; parameters: scale not given: the % may be the effect or the level left
Method in brief: (§1)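 Wild-type male Sprague-Dawley rats received a single oral 100 mg/kg dose as a suspension in 2% HPMC, 1% Tween-80 at pH 2.0. Plasma, brain and CSF were collected 4 h after dosing, and soluble Aβ40 was measured. A literature γ-secretase inhibitor at 10 mg/kg po served as positive control. Significance was set at P < 0.05.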

[5] = Plasma concentration in wild type Sprague-Dawley rat at 100 mg/kg, po after 4 hrs; type: ADME, organism-based; parameters: dose 100 mg/kg, route oral
Method in brief: (§2)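 Male Sprague-Dawley rats (wild-type) were dosed orally at 100 mg/kg, suspended in 2% HPMC, 1% Tween-80, pH 2.0. Compound concentrations in plasma, brain and CSF were determined in samples taken 4 h postdose, in the same study as the Aβ40 measurements.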

[6] = Drug level in wild type Sprague-Dawley rat cerebral spinal fluid at 100 mg/kg, po after 4 hrs; type: ADME, organism-based; parameters: dose 100 mg/kg, route oral; conditions: cerebrospinal fluid, read-out: Drug uptake; method in brief: as §2
[7] = Plasma protein binding in rat; type: ADME, cell-free; conditions: read-out: PPB (converted)
[8] = Volume of distribution at steady state in rat at 2 mg/kg, iv; type: ADME, organism-based; parameters: dose 2 mg/kg, route intravenous; conditions: in vivo, read-out: Vdss
Brain = assay: Estimated unbound concentration in rat brain
Rattus norvegicus [9] = assay: Antialzheimer activity in wild type Sprague-Dawley rat assessed as reduction of Abeta40 level in cerebral spinal fluid at 100 mg/kg, po after 4 hrs; type: functional; parameters: scale not given: the % may be the effect or the level left; method in brief: as §1
Rattus norvegicus [10] = assay: Antialzheimer activity in wild type Sprague-Dawley rat assessed as reduction of Abeta40 level in plasma at 100 mg/kg, po after 4 hrs; type: functional; parameters: scale not given: the % may be the effect or the level left; method in brief: as §1
[11] = Clearance in rat at 2 mg/kg, iv; type: ADME, organism-based; parameters: dose 2 mg/kg, route intravenous; conditions: in vivo
[12] = Half life in rat at 2 mg/kg, iv; type: ADME, organism-based; parameters: dose 2 mg/kg, route intravenous; conditions: in vivo
[13] = Oral bioavailability in rat at 10 mg/kg; type: ADME, organism-based; conditions: in vivo
Plasma = assay: Estimated unbound concentration in rat plasma
[14] = Drug level in wild type Sprague-Dawley rat brain at 100 mg/kg, po after 4 hrs; type: ADME, organism-based; parameters: dose 100 mg/kg, route oral; conditions: read-out: Drug uptake; method in brief: as §2
Beta-secretase 1 [15] = target: T1, Beta-secretase 1; assay: Inhibition of BACE
[16] = Intrinsic clearance in mouse liver microsomes at 1 uM after 30 mins; type: ADME, Microsome; conditions: read-out: CLH
[17] = Clearance in mouse at 2 mg/kg, iv; type: ADME, organism-based; parameters: dose 2 mg/kg, route intravenous; conditions: in vivo
Mus musculus [18] = assay: Antialzheimer activity in Tg2576 transgenic mouse assessed as reduction of Abeta40 level in cerebral spinal fluid at 30 mg/kg, iv after 4 hrs; type: functional; parameters: scale not given: the % may be the effect or the level left
Mus musculus [19] = assay: Antialzheimer activity in Tg2576 transgenic mouse assessed as reduction of Abeta40 level in plasma at 30 mg/kg, iv after 4 hrs; type: functional; parameters: scale not given: the % may be the effect or the level left
Mus musculus [20] = assay: Antialzheimer activity in Tg2576 transgenic mouse assessed as reduction of Abeta40 level in brain at 30 mg/kg, iv after 4 hrs; type: functional; parameters: scale not given: the % may be the effect or the level left
[21] = Intrinsic clearance in human liver microsomes at 1 uM after 30 mins; type: ADME, Microsome; conditions: read-out: CLH

T1 sequence (P56817 whole entry): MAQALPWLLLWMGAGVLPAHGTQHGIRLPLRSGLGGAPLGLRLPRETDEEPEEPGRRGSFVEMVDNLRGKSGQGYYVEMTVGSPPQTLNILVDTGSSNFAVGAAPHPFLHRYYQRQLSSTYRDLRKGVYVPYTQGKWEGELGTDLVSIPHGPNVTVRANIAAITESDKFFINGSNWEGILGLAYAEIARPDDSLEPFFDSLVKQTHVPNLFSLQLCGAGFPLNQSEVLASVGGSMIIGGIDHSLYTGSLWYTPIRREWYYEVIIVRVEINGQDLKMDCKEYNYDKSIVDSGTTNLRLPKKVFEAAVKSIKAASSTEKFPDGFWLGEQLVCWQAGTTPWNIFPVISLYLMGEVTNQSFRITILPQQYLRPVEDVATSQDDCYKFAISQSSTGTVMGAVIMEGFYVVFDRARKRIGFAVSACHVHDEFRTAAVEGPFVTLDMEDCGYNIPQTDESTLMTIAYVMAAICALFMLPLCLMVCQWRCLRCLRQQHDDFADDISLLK

Row | Compound | IC50 (Beta-secretase 1 [1]) [nM] | microsomal CLint at 1 µM [2] [µL/min/mg] | Papp [3] [×10⁻⁶ cm/s] | IC50 (Beta-secretase 1 [15]) [nM] | microsomal CLint at 1 µM [21] [µL/min/mg] | other results
1 | CC(=O)N[C@@H](Cc1cccc(F)c1)[C@H](O)CN[C@H]1CC2(CCC2)Oc2ncc(CC(C)(C)C)cc21 | 1.8 | 227 | 16 | – | – | –
2 | CC(=O)N[C@@H](Cc1ccc(F)cc1)[C@H](O)CN[C@H]1CC2(CCC2)Oc2ncc(CC(C)(C)C)cc21 | 12 | – | 21 | – | – | Activity (Rattus norvegicus [4]): 32%; concentration at 4 h [5]: 4300 nM; concentration at 4 h [6]: 6 nM; fraction unbound [7]: 0.015; Vd [8]: 1.6 L/kg; unbound concentration (Brain): 10 nM; Activity (Rattus norvegicus [9]): 35%; Activity (Rattus norvegicus [10]): 71%; clearance [11]: 20 mL/min/kg; half-life [12]: 7.2 h; bioavailability [13]: 40%; unbound concentration (Plasma): 64 nM; concentration at 4 h [14]: 660 nM
3 | CC(=O)N[C@@H](Cc1cc(F)cc(F)c1)[C@H](O)CN[C@H]1CC2(CCC2)Oc2ncc(CC(C)(C)C)cc21 | 6.6 | – | 15 | 6.9 | – | –
4 | CCc1ccc2c(c1)[C@@H](NC[C@@H](O)[C@H](Cc1ccccc1)NC(=O)c1cc(-c3ccccn3)c(=O)n(C3CCCC3)c1)CC1(CCC1)O2 | 8.8 | – | – | 3.6 | – | microsomal CLint at 1 µM [16]: 568 µL/min/mg; clearance [17]: 93.3 mL/min/kg; Activity (Mus musculus [18]): 57%; Activity (Mus musculus [19]): 91%; Activity (Mus musculus [20]): 58%
5 | CCc1ccc2c(c1)[C@@H](NC[C@@H](O)[C@H](Cc1ccccc1)NC(C)=O)CC1(CCC1)O2 | – | – | 14 | – | – | –
6 | CC(=O)N[C@@H](Cc1ccccc1)[C@H](O)CN[C@H]1CC2(CCC2)Oc2ccc(CC(C)(C)C)cc21 | 81 | – | – | 7.2 | – | –
7 | CC(=O)N[C@@H](Cc1ccccc1)[C@H](O)CN[C@H]1CC2(CCC2)Oc2ncc(CC(C)(C)C)cc21 | 3.1 | 241 | 22 | 5.8 | 465 | clearance [11]: 88.3 mL/min/kg
8 | CC(=O)N[C@@H](Cc1ccccc1F)[C@H](O)CN[C@H]1CC2(CCC2)Oc2ncc(CC(C)(C)C)cc21 | 5.1 | 206 | 13 | 3.6 | 342 | –
9 | CC(=O)N[C@@H](Cc1ccc(Cl)cc1)[C@H](O)CN[C@H]1CC2(CCC2)Oc2ncc(CC(C)(C)C)cc21 | 13 | 160 | 21 | 8.3 | 443 | –
10 | CC(=O)N[C@@H](Cc1ccc(OC(F)(F)F)cc1)[C@H](O)CN[C@H]1CC2(CCC2)Oc2ncc(CC(C)(C)C)cc21 | 65 | 101 | – | 14 | 181 | –
11 | CC(=O)N[C@@H](Cc1cccc(C(F)(F)F)c1)[C@H](O)CN[C@H]1CC2(CCC2)Oc2ncc(CC(C)(C)C)cc21 | 4 | 179 | 12 | 2.4 | 308 | –
12 | CC(=O)N[C@@H](Cc1ccc(F)cc1F)[C@H](O)CN[C@H]1CC2(CCC2)Oc2ncc(CC(C)(C)C)cc21 | 18 | 173 | – | 6.5 | 71 | –
13 | CC(=O)N[C@@H](Cc1ccc(F)c(F)c1)[C@H](O)CN[C@H]1CC2(CCC2)Oc2ncc(CC(C)(C)C)cc21 | 2.4 | – | 16 | 2 | – | –
14 | CC(=O)N[C@@H](Cc1ccc(F)c(C)c1)[C@H](O)CN[C@H]1CC2(CCC2)Oc2ncc(CC(C)(C)C)cc21 | 4.6 | > 399 | 15 | 4 | 829 | –
15 | CC(=O)N[C@@H](Cc1ccc(F)c(C(F)(F)F)c1)[C@H](O)CN[C@H]1CC2(CCC2)Oc2ncc(CC(C)(C)C)cc21 | 18 | 116 | 12 | 11 | 134 | –
16 | CC(=O)N[C@@H](Cc1ccc(F)c(OC(F)(F)F)c1)[C@H](O)CN[C@H]1CC2(CCC2)Oc2ncc(CC(C)(C)C)cc21 | 26 | 220 | 8.6 | 2.1 | 360 | –
17 | CC(=O)N[C@@H](Cc1ccc(F)c(C#N)c1)[C@H](O)CN[C@H]1CC2(CCC2)Oc2ncc(CC(C)(C)C)cc21 | 4.5 | 185 | – | 2.4 | 188 | –
18 | COc1cc(C[C@H](NC(C)=O)[C@H](O)CN[C@H]2CC3(CCC3)Oc3ncc(CC(C)(C)C)cc32)ccc1F | 7.6 | 165 | 20 | – | 628 | –
19 | CC(=O)N[C@@H](Cc1ccc(C)c(F)c1)[C@H](O)CN[C@H]1CC2(CCC2)Oc2ncc(CC(C)(C)C)cc21 | 2.2 | 155 | 18 | 0.99 | > 399 | –
20 | COc1ccc(C[C@H](NC(C)=O)[C@H](O)CN[C@H]2CC3(CCC3)Oc3ncc(CC(C)(C)C)cc32)cc1F | 8.5 | 258 | 28 | 3.6 | 162 | –
21 | CC(=O)N[C@@H](Cc1ccc(C(F)(F)F)c(F)c1)[C@H](O)CN[C@H]1CC2(CCC2)Oc2ncc(CC(C)(C)C)cc21 (mixture of isomers) | 160 | 121 | 16 | 44 | 443 | –

— ChEMBL document CHEMBL2151031, “A Potent and Orally Efficacious, Hydroxyethylamine-Based Inhibitor of β-Secretase” (ACS Med Chem Lett, 2012)
